Measurements from PMC7245055 (Chemical biology & drug design, 2019).
≈ marks a conversion by molar mass, not a printed value. Entries after “also recorded” stand apart in the source; their conditions may differ.

What was measured:
[1] = test system: INS-1 β-cells; conditions: cited from earlier work
[2] = Thermodynamic turbidimetric aqueous solubility assay; format: physicochemical; conditions: for aqueous solubility (in words): turbidity at 620 nm in H2O; for solubility: pure water with 1% DMSO, 37 °C, water, kinetic from dmso stock
Procedure, shortened: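 DMSO solutions of test compound were serially diluted from 40 mM to 0.1 mM. Each was diluted 2 μL into ~198 μL pure water and shaken on a rotary shaker at 37 °C for 1–2 h to reach equilibrium solubility. Turbidity was measured as absorbance at 620 nm. Triplicate wells, reported as means ± SD.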

[3] = test system: INS-1 β cells; assay: INS-1 cell viability against brefeldin A; format: cell-based, rat; conditions: BFA 0.2 μg/mL, 72 h, CellTiter-Glo
Procedure, shortened: (§1)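 INS-1 cells were plated in RPMI 1640 with 10% FBS at 5 × 10^3 cells/well and held 24 h at 37 °C. Test compound was pin-transferred, then stressor was added in medium: TG 18 nM or BFA 0.2 μg/mL. After 72 h the medium was removed and CellTiter-Glo (intracellular ATP) added; luminescence was read after 10 min. DMSO without stressor was normalized as 1. Data are means of 3 replicate wells, with 3 independent experiments.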

[4] = test system: INS-1 β cells; assay: INS-1 cell viability against thapsigargin; format: cell-based, rat; conditions: TG 18 nM, 72 h, CellTiter-Glo
Procedure, shortened: as §1

[5] = test system: INS-1 β-cells; assay: INS-1 β-cell viability against tunicamycin; format: cell-based, rat; conditions: INS-1 cells, Tm
Procedure, shortened: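 Rat INS-1 cells in RPMI 1640 with 10% FBS were seeded at 5 × 10^3 cells/well and held 24 h at 37 °C. Test compound was added as ten 2-fold serial titration points, then tunicamycin at 0.15 μg/mL final, for 72 h co-treatment. Viability was read as CellTiter-Glo luminescence (ATP) after 10 min. Maximum activity is % rescue, with Tm alone set as 0% and DMSO without Tm as 100%. EC50 was derived by curve fitting. Run in triplicate.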

Row | aqueous solubility (in words) [2] | SMILES | β-cell protective activity (in words) [5] | other results
1 | – | Cc1ccc(C)c(CNC(=O)CNC(=O)c2cccc(Cl)c2C)c1 [Compound 5a, 3-Chloro-N-(2-((2,5-dimethylbenzyl)amino)-2-oxoethyl)-2-methylbenzamide] | – | solubility [2]: ~75 µM (≈ 25.9 µg/mL)
2 | – | Cc1c(Cl)cccc1C(=O)NCC(=O)NCCc1ccc(O)cc1 [Compound 5f, 3-Chloro-N-(2-((4-hydroxyphenethyl)amino)-2-oxoethyl)-2-methylbenzamide] | – | solubility [2]: ~200 µM (≈ 69.4 µg/mL)
3 | improved water solubility compare to 1 | Cc1c(Cl)cccc1C(=O)NCC(=O)NCc1ccc(C(F)(F)F)cc1 [Compound 5g, 3-Chloro-2-methyl-N-(2-oxo-2-((4-(trifluoromethyl)benzyl)amino)ethyl)benzamide] | – | –
4 | improved water solubility compare to 1 | COc1cc(CNC(=O)CNC(=O)c2cccc(Cl)c2C)ccc1O [Compound 5h, 3-Chloro-N-(2-((4-hydroxy-3-methoxybenzyl)amino)-2-oxoethyl)-2-methylbenzamide] | – | –
5 | – | O=C(CNC(=O)c1cccc(O)c1)NCc1ccc(C(F)(F)F)cc1 [Compound 5m, 3-Hydroxy-N-(2-oxo-2-((4-(trifluoromethyl)benzyl)amino)ethyl)benzamide] | – | reduction in viability of INS-1 cells treated with BFA [3]: significantly reversed; reduction in viability of INS-1 cells treated with TG [4]: significantly reversed
6 | – | COc1cc(CNC(=O)CNC(=O)c2cccc(O)c2)ccc1O [Compound 5n, 3-Hydroxy-N-(2-((4-hydroxy-3-methoxybenzyl)amino)-2-oxoethyl)benzamide] | significantly compromised activity | –
7 | – | COc1cc(C(=O)NCC(=O)NCc2ccc(C(F)(F)F)cc2)ccc1O [Compound 5o, 4-hydroxy-3-methoxy-N-(2-oxo-2-((4-(trifluoromethyl)benzyl)amino)ethyl)benzamide] | significantly compromised activity | –
8 | – | Cc1c(Cl)cccc1C(=O)NC(C)C(=O)NCc1ccc(C(F)(F)F)cc1 (stereo not shown) [Compound 5p, 3-Chloro-2-methyl-N-(1-oxo-1-((4-(trifluoromethyl)benzyl)amino)propan-2-yl)benzamide] | significantly less or not active | –
9 | – | Cc1c(Cl)cccc1C(=O)NC(Cc1ccc(O)cc1)C(=O)NCc1ccc(C(F)(F)F)cc1 (stereo not shown) [Compound 5q, 3-Chloro-N-(3-(4-hydroxyphenyl)-1-oxo-1-((4-(trifluoromethyl)benzyl)amino)propan-2-yl)-2-methylbenzamide] | significantly less or not active | –

Row | SMILES | aqueous solubility (in words) [2] | β-cell protective activity (in words) [5] | other results
10 | Cc1ccc(C)c(NC(=O)c2nnn(-c3cccc(Cl)c3C)c2C)c1 [Compound 1, 1-(3-chloro-2-methylphenyl)-N-(2,5-dimethylphenyl)-5-methyl-1H-1,2,3-triazole-4-carboxamide, reference compound] | poor aqueous solubility; also recorded: limited aqueous solubility; also recorded: aqueous insolubility | – | concentration at which β cell protective activity is exhibited ([1]; narrow range of doses): 5~10 μM; maximal activity ([1]; protection of β cells against ER stress): 97%
